Screening data (PubChem BioAssay)
An excerpt weighted towards active compounds, which were near 5.4% of everything screened.
Ecoli WT expand: growth inhibitors of wild-type E. coli, primary screen, strain BW25113, expanded library, OD600 | 0.15% of 98,000 active | OD600 absorbance | growth inhibition, % at 100 µM | AID 710, 2007;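 active = growth inhibition above about 50% at one test dose, limit read from the data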;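 note: growth measured after 20 h incubation at 37 °C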
Ecoli tolC: growth inhibitors of E. coli tolC mutant, primary screen, strain BW25113 ΔtolC::kan, 384-well; OD615; growth inhibition, % at 10 µM (by protocol); 2.2% of 65,000 active; AID 573, 2007;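 active = growth inhibition at or above a cutoff equal to the mean over every tested compound plus 3 SD, cut at about 60% in these data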;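 note: growth measured after 20 h incubation at 37 °C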
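test system = E. coli BW25113 ΔtolC::kan bacteria | medium = LB with kanamycin 50 µg/mL | signal = OD at 615 nm | schedule = 37 °C, 20 h exposure | evaluation = % inhibition of E. coli growth | compound dosing = one dose of 10 µM final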
PostGolgi ctrl: growth inhibition of yeast control strain, primary screen, counter-screen for post-Golgi transport modulator project | inhibition, % at 10 µM | 5% of 98,000 active | efflux-deficient yeast background strain, growth absorbance A615, 16 h
HePTP inhibitor: inhibitors of human HePTP phosphatase, primary screen, biochemical, absorbance, leukemia target; Tyrosine-protein phosphatase non-receptor type 7 (Homo sapiens), P35236; recombinant HePTP phosphatase activity, OD absorbance; inhibition, % at 20 µM; 0.64% of 110,000 active; in the data active = inhibition above about 50%;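 note: plate controls were vehicle for no effect and reference inhibitor for full effect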
PLAP activator: PLAP enzyme activators, biochemical, luminescence, HTS; AID 696, 2007; activation fold at 20 µM; 1.2% of 96,000 active; purified PLAP enzyme, luminescent substrate read-out; stronger effect = higher value; in the data active = activation fold above about 2
Target sequence (P05187 whole entry, looked up): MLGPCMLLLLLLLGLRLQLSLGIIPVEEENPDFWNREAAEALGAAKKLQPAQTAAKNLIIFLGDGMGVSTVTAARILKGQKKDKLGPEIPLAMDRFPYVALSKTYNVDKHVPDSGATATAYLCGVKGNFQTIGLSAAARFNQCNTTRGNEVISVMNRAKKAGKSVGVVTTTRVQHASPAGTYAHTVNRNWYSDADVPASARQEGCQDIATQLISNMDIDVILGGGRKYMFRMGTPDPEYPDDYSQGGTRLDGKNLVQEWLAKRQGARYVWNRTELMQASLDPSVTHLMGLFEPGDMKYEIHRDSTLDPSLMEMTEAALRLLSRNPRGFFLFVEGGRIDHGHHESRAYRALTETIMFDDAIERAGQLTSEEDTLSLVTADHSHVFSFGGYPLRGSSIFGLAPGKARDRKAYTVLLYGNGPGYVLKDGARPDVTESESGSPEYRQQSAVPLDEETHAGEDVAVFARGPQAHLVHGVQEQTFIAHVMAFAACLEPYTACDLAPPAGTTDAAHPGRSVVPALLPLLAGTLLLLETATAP
PostGolgi yeast: phenotypic screen on post-Golgi transport, primary screen; AID 739, 2007; post-Golgi transport phenotypic cell assay; 0.9% of 98,000 active; inhibition, % at 10 µM;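 note: yeast cells grown in 1536-well plates; yeast grown about 18 h at 30C before absorbance read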
* = called active by the depositor; . = no result given. Cut-off read from the data, not from the text of the source, unless noted: active = inhibition above about 30%; inactive = the rest.

SMILES	Ecoli WT expand	Ecoli tolC	PostGolgi ctrl	HePTP inhibitor	PLAP activator	PostGolgi yeast
CC(=O)c1sc(Nc2ccc(Br)cc2)nc1C	.	.	.	-2.2	.	.
CCOC(=O)c1c(N)sc(C(=O)Nc2ccc(OC)cc2)c1C	.	.	.	-11.7	.	.
Cc1ccc(-c2cc(C(=O)NCc3ccco3)no2)cc1	-7.0	-12.2	11.4	2.2	1	-21.2
CCN(CC)CCCN1CC(O)=C(c2nc3ccccc3s2)C1=N	5.0	.	-7.7	.	2.2*	-3.6
N#C/C(=C/c1ccc(Sc2nc3ccccc3[nH]2)o1)c1cccc(Br)c1	-11.0	.	31.9*	.	1.4	-0.5
O=C(O)c1cc(Cl)c2ccccc2c1O	13.0	65.6*	9.2	9.6	1.1	11.1
O=C(NNC(=S)Nc1ccccc1)c1cccnc1	.	.	.	-20.6	.	.
CCC(NS(=O)(=O)c1ccc(C)cc1)C(=O)O (stereo not drawn)	1.0	2.2	0.6	-4.1	0.9	-3.2
CCc1nnc(SCc2ccc(OC(C)C)cc2)n1N	2.0	-24.1	1.6	9.6	1	-1.0
COCCCNc1ccnc2c(Cl)cccc12	10.0	-11.8	-4.0	5.9	0.8	30.8*
CCOC(=O)c1c(C=O)c(C)n(Cc2ccc(Cl)cc2)c1C	12.0	.	42.2*	.	0.8	3.2
C=CCc1ccccc1OCC(O)CN1CCN(Cc2ccc3c(c2)OCO3)CC1 (stereo not drawn)	-4.0	8.1	45.1*	14.9	1.4	99.1*
N#Cc1cnn(-c2nc(SCc3ccccc3)nc3sc4c(c23)CCCC4)c1N	-8.0	1.6	34.1*	8.9	0.9	13.8
Cc1cc(C)nc(SCCn2c(N(C)Cc3ccccc3)nc3c2c(=O)n(C)c(=O)n3C)n1	3.0	.	33.7*	.	1.2	13.5
CC(C)NC(=O)COC(=O)c1ccc(Cl)c(S(=O)(=O)N2CCCC2)c1	6.0	.	31.9*	.	1	-3.1
CCOC(=O)c1ccc(NC(=O)CSc2nc(SC)ns2)cc1	22.0	100.0*	5.0	10.1	1.1	0.5
O=c1cc2c(nn1Cc1c(Cl)cccc1Cl)-c1ccccc1CC2	-7.0	.	31.8*	.	1.4	15.5
COc1cccc(C2/C(=C(\O)c3c(C)nc4c(C)cccn34)C(=O)C(=O)N2CCCN(C)C)c1 (stereo not drawn)	.	-26.7	.	4.6	1.4	.
O=C(CCSc1nnc(-c2ccncc2)o1)Nc1ccc(F)cc1	6.0	-6.2	89.2*	7.5	0.9	92.8*
O=C1C2=C(Nc3ccccc3SC2c2ccco2)c2ccccc21 (stereo not drawn)	20.0	100.0*	71.9*	-13.6	0.9	12.3
Cn1cccc1/C=N/n1c(-c2ccccc2)n[nH]c1=S	-10.0	.	8.1	.	0.9	3.5
CO/N=C/NC(=O)NOCc1ncc(C(F)(F)F)cc1Cl	1.0	.	-1.3	.	1.3	-26.3
C/C(=C1/C(=O)N(c2ccc([N+](=O)[O-])cc2)N=C1c1ccccc1)N(C)C	0.0	.	22.9	7.3	1.1	-1.8
COc1ccccc1-c1nnc(NC(=O)c2ccccc2F)o1	7.0	0.9	7.3	4.6	1	-7.6
Cc1nn(Cc2ccccc2)c(C)c1C(=O)OCC(=O)c1cc(C)n(C2CC2)c1C	-6.0	65.3*	-3.1	2.8	1.3	-7.3
SMILES	Ecoli WT expand	Ecoli tolC	PostGolgi ctrl	HePTP inhibitor	PLAP activator	PostGolgi yeast
COc1ccc(Cn2cnc3c([N+](=O)[O-])c(C)c(C)cc32)cc1	-2.0	.	11.5	.	0.9	-0.7
COCCNCCOc1c(Cl)cccc1Cl	.	.	.	0.6	.	.
COc1ccccc1NC(=O)CN1CCN(CC(=O)Nc2ccc(Cl)c(C(F)(F)F)c2)CC1	-2.0	26.3	82.1*	4.0	1.5	-1.8
CCOC(=O)c1cccc(NC(=O)c2cc3sccc3n2C)c1	-11.0	73.4*	17.7	-7.0	0.7	-2.2
FCCCOc1ccc(-c2nccc(-c3ccc(F)cc3)n2)cc1	-7.0	.	5.4	.	1.4	5.0
COC(=O)c1ccc(N2CCC(c3cc(-c4ccc(OC)cc4)n[nH]3)CC2)c([N+](=O)[O-])c1	-13.0	.	27.1	.	1.2	7.7
CCN(CC)CCOc1ccccc1Cl	.	.	.	9.6	.	.
